Assays:
CES2 (cocaine esterase) [1] = biological target: T1, CES2 (cocaine esterase) (Homo sapiens, UniProt O00748); experiment: Inhibition of human intestinal CES2 expressed in baculovirus infected sf9 cells at 10 uM using o-nitrophenyl acetate as substrate monitored at 15 secs interval for 5 mins relative to control; settings: probe o-nitrophenyl acetate
T1 sequence (O00748 whole entry): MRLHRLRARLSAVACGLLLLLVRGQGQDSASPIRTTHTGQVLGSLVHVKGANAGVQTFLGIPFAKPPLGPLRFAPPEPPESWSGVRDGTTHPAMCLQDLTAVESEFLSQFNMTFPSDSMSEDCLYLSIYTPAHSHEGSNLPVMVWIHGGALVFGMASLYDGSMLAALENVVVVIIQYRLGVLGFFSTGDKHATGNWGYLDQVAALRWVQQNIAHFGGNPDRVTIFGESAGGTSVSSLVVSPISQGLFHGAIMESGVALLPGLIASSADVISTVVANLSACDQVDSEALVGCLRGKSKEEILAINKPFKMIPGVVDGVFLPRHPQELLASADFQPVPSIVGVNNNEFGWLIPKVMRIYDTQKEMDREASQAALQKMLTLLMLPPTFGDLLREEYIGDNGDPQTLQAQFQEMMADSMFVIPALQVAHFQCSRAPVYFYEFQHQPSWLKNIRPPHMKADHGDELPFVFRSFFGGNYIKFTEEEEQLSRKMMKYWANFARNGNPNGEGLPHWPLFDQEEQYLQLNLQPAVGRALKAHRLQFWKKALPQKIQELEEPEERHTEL

[2] = biological target: T2, CES1 (liver carboxylesterase 1) (Homo sapiens, UniProt P23141); experiment: Inhibition of human liver CES1 expressed in baculovirus infected sf9 cells at 10 uM using o-nitrophenyl acetate as substrate monitored at 15 secs interval for 5 mins relative to control; settings: probe o-nitrophenyl acetate
T2 sequence (P23141 whole entry): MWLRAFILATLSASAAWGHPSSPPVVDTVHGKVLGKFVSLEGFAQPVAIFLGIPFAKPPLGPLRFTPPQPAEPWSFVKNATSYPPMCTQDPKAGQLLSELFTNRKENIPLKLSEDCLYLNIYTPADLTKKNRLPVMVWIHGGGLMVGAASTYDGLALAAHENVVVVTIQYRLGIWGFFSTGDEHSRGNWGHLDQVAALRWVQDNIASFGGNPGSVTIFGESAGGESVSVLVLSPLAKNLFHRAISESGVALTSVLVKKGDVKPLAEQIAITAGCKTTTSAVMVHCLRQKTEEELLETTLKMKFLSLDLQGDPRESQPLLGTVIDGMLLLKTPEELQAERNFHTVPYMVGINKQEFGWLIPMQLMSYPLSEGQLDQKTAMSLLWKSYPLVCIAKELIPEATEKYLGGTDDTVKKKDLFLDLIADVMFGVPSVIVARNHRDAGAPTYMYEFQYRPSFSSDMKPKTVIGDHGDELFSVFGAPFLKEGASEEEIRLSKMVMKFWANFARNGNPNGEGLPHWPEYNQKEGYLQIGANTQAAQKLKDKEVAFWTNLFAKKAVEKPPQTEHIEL
Summary of the method: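 Purified secreted hCE1 from Sf9 culture medium, isolated by isoelectric focusing and chromatography. Inhibitor tested at a single concentration of 10 µM against o-NPA hydrolysis. Read-out is percent inhibition.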

[3] = biological target: Acetylcholinesterase (Homo sapiens) (UniProt P22303); experiment: Inhibition of human AChE at 10 uM using acetylthiocholine as substrate by spectrophotometric method relative to control
Chain of Acetylcholinesterase (Homo sapiens) (P22303 whole entry): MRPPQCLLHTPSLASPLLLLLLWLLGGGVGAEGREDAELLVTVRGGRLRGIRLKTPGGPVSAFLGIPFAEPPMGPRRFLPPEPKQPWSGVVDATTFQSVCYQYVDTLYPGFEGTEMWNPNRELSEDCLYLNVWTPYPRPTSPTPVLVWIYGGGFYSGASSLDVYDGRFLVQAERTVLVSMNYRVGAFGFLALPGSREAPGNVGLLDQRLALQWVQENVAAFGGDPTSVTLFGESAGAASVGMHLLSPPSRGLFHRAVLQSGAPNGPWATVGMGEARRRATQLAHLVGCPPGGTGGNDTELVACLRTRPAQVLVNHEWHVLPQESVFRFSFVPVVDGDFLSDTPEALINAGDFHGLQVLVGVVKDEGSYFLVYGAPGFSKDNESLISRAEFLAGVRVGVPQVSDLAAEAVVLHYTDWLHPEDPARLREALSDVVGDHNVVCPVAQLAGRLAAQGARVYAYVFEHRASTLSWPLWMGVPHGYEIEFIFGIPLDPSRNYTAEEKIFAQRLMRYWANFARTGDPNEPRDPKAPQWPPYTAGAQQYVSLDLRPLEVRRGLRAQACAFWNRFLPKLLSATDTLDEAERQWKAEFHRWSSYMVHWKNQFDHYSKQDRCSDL

[4] = biological target: T2, CES1 (liver carboxylesterase 1); experiment: Inhibition of human liver CES1 expressed in U373MG cells assessed as oseltamivir carboxylate formation at 5 uM using oseltamivir as substrate preincubated for 30 mins followed by compound washout and subsequent compound/substrate addition measured after 30 mins by UPLC-MS method relative to control; type: cell-based; set-up: scale not given: the % may be the effect or the level left; settings: U373MG cells expressing human liver CES1, probe oseltamivir, read-out: Activity
Summary of the method: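 U373MG cells expressing hCE1 (1 x 10^5/well) attached overnight. They were pretreated 30 min with 5 µM inhibitor, then media was replaced with fresh media containing 20 µM oseltamivir plus 5 µM inhibitor for 30 min. Media was mixed with an equal volume of acetonitrile and metabolites were quantified by UPLC-MS. Run in duplicate with DMSO control.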

Liver carboxylesterase 1 [5] = biological target: T3, Liver carboxylesterase 1 (Homo sapiens, UniProt P23141); experiment: Inhibition of human liver CES1 expressed in baculovirus infected sf9 cells using o-nitrophenyl acetate as substrate monitored at 15 secs interval for 5 mins
T3 sequence (P23141 whole entry): T2 sequence (P23141 whole entry)
Summary of the method: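 Purified hCE1 secreted from baculovirus-infected Sf9 cells, isolated from serum-free medium by preparative isoelectric focusing and chromatography. o-NPA hydrolysis measured with at least 8 inhibitor concentrations, each point in quadruplicate. Fractional inhibition fitted to a general partial-inhibition model (α 0 to ∞, β 0 to 1). The best model was chosen by r2 and Akaike's information criterion, and Ki was calculated from that model.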

[6] = Drug metabolism in DMSO/sodium phosphate buffer assessed as tautomerization at pH 3 to 11 by UV-spectroscopic method; type: physicochemical
Summary of the method: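 UV absorbance spectra recorded in aqueous 20% DMSO:80% 200 mM sodium phosphate buffer across a range of pH values to follow tautomeric form.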

U373 MG [7] = experiment: Cytotoxicity against human U373MG cells assessed as cell viability after 30 mins relative to control; type: cell-based; settings: u-373mg atcc, 0.5 h
U373 MG [8] = experiment: Growth inhibition of human U373MG cells after 72 hrs; type: cell-based, U-373MG ATCC
Liver carboxylesterase 1 [9] = biological target: T3, Liver carboxylesterase 1; experiment: Inhibition of human liver CES1 expressed in baculovirus infected sf9 cells using oseltamivir as substrate
CES2 (cocaine esterase) [10] = biological target: T1, CES2 (cocaine esterase); experiment: Inhibition of human intestinal CES2 expressed in U373MG cells assessed as 7-ethyl-10-hydroxycamptothecin formation at 5 uM using irinotecan as substrate preincubated for 1 hr followed by substrate addition measured after 5 mins by HPLC method relative to control; type: cell-based; set-up: scale not given: the % may be the effect or the level left; settings: U373MG cells expressing human intestinal CES2, probe irinotecan, read-out: Activity
Homo sapiens = organism: Homo sapiens; experiment: Selectivity ratio of Ki for human intestinal CES2 to Ki for human liver CES1
Cocaine esterase = biological target: T4, Cocaine esterase (Homo sapiens, UniProt O00748); experiment: Inhibition of human intestinal CES2 expressed in baculovirus infected sf9 cells using o-nitrophenyl acetate as substrate monitored at 15 secs interval for 5 mins
T4 sequence (O00748 whole entry): T1 sequence (O00748 whole entry)

| SMILES | inhibition at 5 min, 10 µM (CES2 (cocaine esterase) [1]) | inhibition at 5 min, 10 µM [2] | inhibition [3] | activity at 0.5 h, 5 µM [4] | Ki (Liver carboxylesterase 1 [5]) | Drug metabolism [6] | Activity (U373 MG [7]) | IC50 (U373 MG [8]) | Ki (Liver carboxylesterase 1 [9]) | activity at 5 min, 5 µM (CES2 (cocaine esterase) [10]) | Ratio Ki (Homo sapiens) | Ki (Cocaine esterase) |
| --- | --- | --- | --- | --- | --- | --- | --- | --- | --- | --- | --- | --- |
| O=C1C=C(Nc2ccc(F)cc2)c2ccccc2C1=O | 14% | 40% | 21% | – | – | – | – | – | – | – | – | – |
| O=C1C=C(Oc2ccc(F)cc2)c2ccccc2C1=O | – | – | 22% | 25% | 45.3 nM | Metabolite_Notdetected | – | – | – | – | – | – |
| O=C1C=C(Nc2ccc(Cl)cc2)c2ccccc2C1=O | 22% | 33% | 23% | – | – | – | – | – | – | – | – | – |
| O=C1C=C(Oc2ccc(Br)cc2)c2ccccc2C1=O | – | – | 26% | 47% | 14.3 nM | – | – | – | – | – | – | – |
| CC1(C)CCC2=C(O1)c1ccccc1C(=O)C2=O [LAPACHONE] | – | – | 10% | 12% | 1220 nM | – | – | – | – | – | – | – |
| O=C1C=C(Oc2ccc(I)cc2)c2ccccc2C1=O | – | – | 25% | – | 4.7 nM | – | – | – | – | – | – | – |
| O=C1C=C(Nc2ccccc2)c2ccccc2C1=O | 12% | 30% | 5% | – | – | Metabolite_Detected | – | – | – | – | – | – |
| CN(C1=CC(=O)C(=O)c2ccccc21)c1ccc(F)cc1 | 19% | – | 1% | 1% | 163 nM | Metabolite_Notdetected | 96% | 3900 nM | 37.6 nM | 92% | – | – |
| Cc1ccc(N(C)C2=CC(=O)C(=O)c3ccccc32)cc1 | 25% | – | 3% | 2% | 11.1 nM | – | 100% | 4600 nM | 4.9 nM | 93% | – | – |
| Cc1ccc(OC2=CC(=O)C(=O)c3ccccc32)cc1 | – | – | 8% | 13% | 4.44 nM | – | – | – | – | – | – | – |
| COc1ccc(NC2=CC(=O)C(=O)c3ccccc32)cc1 | 12% | 26% | 5% | – | – | – | – | – | – | – | – | – |
| CN(C1=CC(=O)C(=O)c2ccccc21)c1ccc(Br)cc1 | – | – | 12% | 19% | 16.1 nM | – | – | – | 17.2 nM | 89% | 4 to 11 | 1840 nM |
| O=C1C=C(Nc2ccc(I)cc2)c2ccccc2C1=O | 10% | 41% | 16% | – | – | – | – | – | – | – | – | – |
| Cc1ccc(NC2=CC(=O)C(=O)c3ccccc32)cc1 | 15% | 44% | 17% | – | – | – | – | – | – | – | – | – |
| CN(C1=CC(=O)C(=O)c2ccccc21)c1ccccc1 | 33% | – | 3% | 8% | 90 nM | Metabolite_Notdetected | 99% | 12800 nM | 32.1 nM | 77% | – | – |
| COc1ccc(OC2=CC(=O)C(=O)c3ccccc32)cc1 | – | – | 18% | 14% | 17.8 nM | – | – | – | – | – | – | – |
| CN(C1=CC(=O)C(=O)c2ccccc21)c1ccc(I)cc1 | 83% | – | 31% | – | 400 to 408 nM | – | – | – | 148 nM | – | 4 to 11 | 284 nM |
| CN(C1=CC(=O)C(=O)c2ccccc21)c1ccc(Cl)cc1 | 30% | – | 4% | 5% | 19.2 nM | – | – | – | 12.9 nM | 91% | – | – |
| O=C1C=C(Nc2ccc(Br)cc2)c2ccccc2C1=O | 12% | 26% | 16% | – | – | – | – | – | – | – | – | – |
| COc1ccc(N(C)C2=CC(=O)C(=O)c3ccccc32)cc1 | 7% | – | 1% | 6% | 81.6 nM | – | – | – | 17.7 nM | 77% | – | – |
| O=C1C=C(Oc2ccc(Cl)cc2)c2ccccc2C1=O | – | – | 31% | 20% | 18.9 nM | – | – | – | – | – | – | – |
| O=C1C=C(Oc2ccccc2)c2ccccc2C1=O | – | – | 11% | 19% | 23.8 nM | Metabolite_Notdetected | – | – | – | – | – | – |
